For one test, the species on record is Oryctolagus cuniculus. Nature of the test: Inhibition of Hsp90 chaperoning activity in rabbit reticulocyte lysate assessed as progesterone receptor hormone binding activity by liquid scintillation counting analysis. In a few lines:
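Purified PR was bound to PR22 antibody-protein A-sepharose beads and mildly heat-denatured. Then 0.1 μM [3H]-progesterone was added for 3 h on ice, beads washed three times, and bound hormone counted by liquid scintillation.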

Test [1] deals with Hs-578T. The experiment in a line: Cytotoxicity against human Hs578T cells assessed as cell survival at 10 to 20 uM after 48 hrs by MTS assay. The test is classed as functional, cell-based. Background: Formazan colour is commonly taken as a measure of viable cells.
Test [2] relates to MDA-MB-231. The experiment in a line: Cytotoxicity against human MDA-MB-231 cells assessed as cell survival at 10 to 20 uM after 48 hrs by MTS assay. Type of test: functional, cell-based.
The test system of test [3] is LNCaP. The experiment in a line: Cytotoxicity against human LNCAP cells assessed as cell survival at 10 to 20 uM after 48 hrs by MTS assay. The test is classed as functional, cell-based.
Test [4] deals with Hs-578T. The experiment in a line: Cytotoxicity against human Hs578T cells assessed as cell survival at 10 to 20 uM by MTS assay. The test is classed as functional, cell-based.
For the next test, the system named is MCF7. Nature of the test: Cytotoxicity against human MCF7 cells assessed as cell survival at 10 to 20 uM by MTS assay. The test is classed as functional, cell-based.
In test [5] the test system is MDA-MB-231. Nature of the test: Cytotoxicity against human MDA-MB-231 cells assessed as cell survival at 10 to 20 uM by MTS assay. Type of test: functional, cell-based.
A further test has as its system MDA-MB-453. The experiment in a line: Cytotoxicity against human MDA-MB-453 cells assessed as cell survival at 10 to 20 uM by MTS assay. Type of test: functional, cell-based.
In test [6] the test system is LNCaP. Nature of the test: Cytotoxicity against human LNCAP cells assessed as cell survival at 10 to 20 uM by MTS assay. Type of test: functional, cell-based.
In a further test the test system is HeLa. The experiment in a line: Cytotoxicity against human HeLa cells assessed as cell survival at 10 to 20 uM by MTS assay. The test is classed as functional, cell-based.
Test [7] concerns Hs-578T. Nature of the test: Induction of Hsp70 overexpression in human Hs578T cells at 10 to 20 uM by Western blot analysis. Type of test: functional, cell-based. In outline:
(§1)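 Hs578T cells seeded in 6-well plates, treated the next day for 48 h, with medium and drug at the same concentration replaced every 24 h. Cells were harvested at 48 h and lysed, and 10 μg protein lysate was analysed by Western blot with specific antibodies, including rabbit anti-total GR.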

Test [8] deals with Hs-578T. Nature of the test: Induction of glucocorticoid receptor degradation in human Hs578T cells at 10 to 20 uM by Western blot analysis. The test is classed as functional, cell-based. In outline:
as §1

Test [9] deals with Hs-578T. The experiment in a line: Induction of Hsp40 degradation in human Hs578T cells at 10 to 20 uM by Western blot analysis. Type of test: functional, cell-based. In a few lines:
as §1
(Immunoblotting shows a protein as a band on a membrane.)

Structures are written as SMILES. The source made the active and inactive calls. The calls are words filed in the database; no cut-off is given here.

With `CC[C@H](C)/C=C(C)/C=C/C1=CC2=C(Cl)C(=O)[C@](C)(O)C(=O)C2=CO1`, the inhibition entry in the test listed under Oryctolagus cuniculus, in the test on Hs-578T [1], with MDA-MB-231 [2] and in the test on LNCaP [3] was “Active” throughout.
Consider `C=CCNC1=C2C[C@@H](C)C[C@H](OC)[C@H](O)[C@@H](C)/C=C(\C)[C@H](OC(N)=O)[C@@H](OC)/C=C\C=C(/C)C(=O)NC(=CC1=O)C2=O`, for which the inhibition entry in the test filed under Oryctolagus cuniculus is “Active”.
As to `CC[C@H](C)/C=C(C)/C=C/C1=CC2=C(Cl)C(=O)[C@](C)(OC(C)=O)C(=O)C2=CO1`, in the test filed under Oryctolagus cuniculus, the inhibition entry is “Active”. Further, the outcome in the test on Hs-578T [4], with MCF7, with MDA-MB-231 [5], in the test on MDA-MB-453, in the test with LNCaP [6] and in the test with HeLa was inactive. Also, the outcome in the test with Hs-578T [7], in the test on Hs-578T [8] and in the test on Hs-578T [9] was Active.
